Publication PMC5035373 (Diabetes Technology & Therapeutics, 2016)

Columns and labels:
[1] = system: patients with type 2 diabetes; test: Safety and tolerability: adverse events, pain per visual analog scale; type: in vivo, human
Procedure, shortened: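 All enrolled patients were analysed for safety. Injection-site reactions, AEs and SAEs were recorded on study days and later visits, with their relation to the intervention. Insertion pain was rated on a visual analog scale and preference was surveyed. Intradermal vs SC tolerability was compared within subjects by Wilcoxon paired test.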

[2] = Insulin pharmacokinetics after ID; type: in vivo, human; conditions: for Insulin AUC 0–1 / Insulin AUC 0–1.5 / Insulin AUC 4–6: SD; for Cmax, median / Insulin AUC (360 min), median / Tmax, median: 0.2 U/kg
Procedure, shortened: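 Open-label randomized crossover in type 2 diabetics (30–70 y, BMI <35, HbA1c 6.5%–10%, drug-naive or metformin only). Insulin aspart 0.2 U/kg into right lower abdomen, intradermal via MicronJet or SC via pen, 4–14 days apart, fasting or pre-standard meal. Blood at −5 min, baseline, every 10 min to 2 h, then every 30 min to 6 h. Insulin measured by immunoassay; AUC, partial AUCs, AUCID/AUCSC derived.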

[3] = ID via MicronJet needle, all patients, n = 14
[4] = ID via MicronJet needle, before standard meal test, n = 3
[5] = SC conventional needle, all patients, n = 14
[6] = SC conventional needle, before standard meal test, n = 3
[7] = SC conventional needle, fasting, n = 11

Insulin aspart
Subjects experiencing AEs ([1]; 17 patients in safety analysis, 5 AEs in total): 3 of 17 | Local AEs (injection site reactions) ([1]; all 17 patients, ID and SC injections): No local AEs (injection site reactions) were reported | Insulin AUC 0–1 ([2]; ID MicronJet, 0–1 h, fasting population n = 11, mean ± SD): 3695.2 ± 1593.3 μU/mL/min | Insulin AUC 0–1.5 ([2]; ID MicronJet, 0–1.5 h, fasting population n = 11, mean ± SD): 4912.0 ± 2154.6 μU/mL/min | Insulin AUC 0–1.5 ([2]; ID MicronJet, 0–1.5 h postinjection, overall population n = 14, mean ± SD): 5156.3 ± 1988.7 μU/mL/min | Insulin AUC 4–6 ([2]; ID MicronJet, 4–6 h, fasting population n = 11, mean ± SD): 2027.3 ± 946.5 μU/mL/min | Insulin AUC 4–6 ([2]; ID MicronJet, 4–6 h postinjection, overall population n = 14, mean ± SD): 2054.4 ± 857.7 μU/mL/min | Cmax, median [2, 3]: 80 μU/mL | Insulin AUC (360 min), median [2, 3]: 9913.75 μU/mL/min | Tmax, median [2, 3]: 0.583 h | Cmax, median [2, 4]: 95 μU/mL | Insulin AUC (360 min), median [2, 4]: 12690 μU/mL/min | Tmax, median [2, 4]: 0.833 h | Cmax, median ([2]; ID via MicronJet needle, fasting, n = 11): 79 μU/mL | Cmax, median [2, 5]: 55 μU/mL | Insulin AUC (360 min), median [2, 5]: 10936.25 μU/mL/min | Tmax, median [2, 5]: 1.46 h | Cmax, median [2, 6]: 68 μU/mL | Insulin AUC (360 min), median [2, 6]: 13960 μU/mL/min | Tmax, median [2, 6]: 1.17 h | Cmax, median [2, 7]: 54.5 μU/mL | Insulin AUC (360 min), median [2, 7]: 10,407.5 μU/mL/min | Tmax, median ([2]; SC via NovoPen conventional needle, fasting, n = 11, type 2 diabetes): 1.5 h | Insulin AUC 0–1 ([2]; SC, 0–1 h, fasting population n = 11, mean ± SD): 2346.1 ± 609.7 μU/mL/min | Insulin AUC 0–1 ([2]; SC, 0–1 h postinjection, overall population n = 14, mean ± SD, post hoc): 2534.1 ± 737.1 μU/mL/min | Insulin AUC 0–1.5 ([2]; SC, 0–1.5 h, fasting population n = 11, mean ± SD): 3647.7 ± 904.0 μU/mL/min | Insulin AUC 0–1.5 ([2]; SC, 0–1.5 h postinjection, overall population n = 14, mean ± SD): 4035.4 ± 1255.9 μU/mL/min | Insulin AUC 4–6 ([2]; SC, 4–6 h, fasting population n = 11, mean ± SD): 2903.3 ± 1571.9 μU/mL/min | Insulin AUC 4–6 ([2]; SC, 4–6 h postinjection, overall population n = 14, mean ± SD): 2929.0 ± 1412.1 μU/mL/min
